Hck Nef HTS = inhibitors of human Hck kinase activated by Nef; P08631; Recombinant Hck-YEEI plus Nef, Z-Lyte FRET kinase assay; inhibition, % at 20 µM; 220,000 compounds, 0.68% hits;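 active = Hck-Nef kinase inhibition above about 50%, limit read from the data; inactive = inhibition below that limit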
DSG3 Ab inh = inhibitors of pemphigus antibody binding to human desmoglein-3 | DSG3-coupled beads, scFv-anti-DSG3-GFP binding, flow cytometry; hits give low values | binding (percent of control), % at 10 µM | 310,000 compounds, 0.48% hits | AID 588358;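 active = binding more than 3 SD below its plate's average and above zero; inconclusive = below that plate limit but binding exactly zero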;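 also: hits lower antibody fragment binding to DSG3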
Target sequence (P32926 whole entry, looked up, the tested form may be a part): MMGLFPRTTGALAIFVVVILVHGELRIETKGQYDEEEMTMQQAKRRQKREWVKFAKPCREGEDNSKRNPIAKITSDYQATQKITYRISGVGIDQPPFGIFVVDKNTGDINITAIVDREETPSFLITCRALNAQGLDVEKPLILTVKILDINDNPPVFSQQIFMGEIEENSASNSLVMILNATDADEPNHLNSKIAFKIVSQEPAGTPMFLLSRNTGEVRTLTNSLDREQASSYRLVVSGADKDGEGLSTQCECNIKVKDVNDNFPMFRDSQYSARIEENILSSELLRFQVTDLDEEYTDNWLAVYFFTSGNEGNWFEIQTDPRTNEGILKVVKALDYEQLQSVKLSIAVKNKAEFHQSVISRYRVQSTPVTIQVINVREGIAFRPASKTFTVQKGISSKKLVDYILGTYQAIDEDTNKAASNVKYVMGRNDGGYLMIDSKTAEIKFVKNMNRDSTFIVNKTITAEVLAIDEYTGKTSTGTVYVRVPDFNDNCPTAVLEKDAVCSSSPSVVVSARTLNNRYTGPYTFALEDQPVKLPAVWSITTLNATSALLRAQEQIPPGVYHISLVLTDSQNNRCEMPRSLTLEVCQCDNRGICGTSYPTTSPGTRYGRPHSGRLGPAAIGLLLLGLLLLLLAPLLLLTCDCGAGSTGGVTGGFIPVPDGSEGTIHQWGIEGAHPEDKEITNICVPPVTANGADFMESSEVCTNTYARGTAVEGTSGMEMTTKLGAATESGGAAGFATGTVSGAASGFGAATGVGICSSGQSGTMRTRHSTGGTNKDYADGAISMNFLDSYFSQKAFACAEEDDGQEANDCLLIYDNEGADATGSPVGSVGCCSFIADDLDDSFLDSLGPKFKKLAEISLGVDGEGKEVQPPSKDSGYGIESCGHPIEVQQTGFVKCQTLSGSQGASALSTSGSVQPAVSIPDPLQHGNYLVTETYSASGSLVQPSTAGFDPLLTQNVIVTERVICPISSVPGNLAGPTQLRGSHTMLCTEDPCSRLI
RanGTP-Imp inh = disruptors of Ran-importin-beta complex formation – biochemical, FRET, CFP-Ran, YFP-importin-beta, homogeneous, primary screen | 300,000 compounds, 1.1% hits | inhibition, % (no concentration beside the values) | AID 2216 | cell-free CFP-Ran/YFP-importin-beta FRET ratio;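 active = more than half of the replicate wells show a fall in the fluorescence ratio signal beyond about 16%, limit read from the data, passing the limit was not always enough; inconclusive = exactly half of the replicate wells pass the set limit; inactive = fewer than half of replicates pass the limit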
Runt-CBFb FRET = Runt domain-CBFb interaction inhibition. Cerulean-Runt/Venus-CBFb FRET ratio 530/480, 1 h. inhibition, % at 20 µM. 220,000 compounds, 0.46% hits. AID 1496;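 active = inhibition over about 50% at 20 µM in the single-dose screen, limit read from the data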
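Assay system: Cerulean-Runt domain fusion protein, energy donor; Signal: fluorescence energy transfer, 422 nm excitation, 530/480 nm emission; Timing: 1 h compound exposure, room temperature; Control set: unlabeled CBFb; Medium: Tris buffer pH 7.5 with salts and BSA; Compound: single test concentration of 20 µM, 1% DMSO final; Probe or stimulus: Venus-CBFb 100 nM.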
Runt-SMMHC FRET = blocks binding of human RUNX1 Runt domain to CBFb-SMMHC | inhibition, % at 20 µM | Q01196+Q13951 | Cerulean-Runt/Venus-CBFb-SMMHC FRET ratio 530/480, 1 h | 220,000 compounds, 0.74% hits | AID 1434;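 active = mean inhibition across duplicate retests at 20 µM reaching about 50%, limit read from the data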;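 also: inhibitors lower the FRET ratio by blocking Runt binding to CBFb-SMMHC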
pCIP destab = p/CIP protein destabilization; Q05BA5; F442A p/CIP-EGFP cells, EGFP fluorescence, 16 h; decrease of EGFP signal, % at 10 µM; 290,000 compounds, 0.01% hits;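 active = EGFP signal decrease of at least 30% at 10 µM or well 3 SD below plate mean, unless failing retest; inactive = the rest, including hits failing retest or dose response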
Of the large screens only hits and unclear results are named; the others gave an inactive call. Most compounds without a hit are left out; they make up all but 2.1% or so of the library.

CCn1c(SCC(=O)NC2CCCCC2)nc2ccccc2c1=O	none (no result: Hck Nef HTS, Runt-CBFb FRET, Runt-SMMHC FRET)
Cc1nc2nc(-c3ccco3)[nH]n2c(=O)c1C	DSG3 Ab inh 65
O=C(CNC(=O)c1ccccc1F)N/N=C\C=C\c1ccccc1	none (no result: Hck Nef HTS, Runt-CBFb FRET, Runt-SMMHC FRET)
OCCCNc1nc(-c2ccccc2)c2cc(Br)ccc2n1	RanGTP-Imp inh 33 (no result: Hck Nef HTS, Runt-CBFb FRET, Runt-SMMHC FRET)
CCOC(=O)c1c(C)nn(Cc2cccc(Cl)c2)c1N	Runt-CBFb FRET 70.2
CCN1CCc2c(sc(NC(=O)c3ccc(S(=O)(=O)N4CCCC4)cc3)c2C(=O)NC)C1	RanGTP-Imp inh 45.7 (no result: Hck Nef HTS, Runt-CBFb FRET, Runt-SMMHC FRET)
CC(=O)NNc1nc(-c2ccccc2)c2cc(Br)ccc2n1	none
CCCOC(=O)c1ccc(NC(=O)c2c(Cl)ccc(Cl)c2OC)cc1	RanGTP-Imp inh 31
CC(C)(C)OC(=O)C[C@@H]1C/C=C\C[C@@H](CC(=O)N[C@H](CO)Cc2ccccc2)C(=O)NC[C@H](c2ccccc2)OC1=O	none (no result: Hck Nef HTS, RanGTP-Imp inh, Runt-CBFb FRET, Runt-SMMHC FRET, pCIP destab)
O=C(N/N=C/C1CC=CCC1)c1cc(-c2cccnc2)nc2ccccc12 (configuration not stated)	none
COc1ccc2[nH]c3c(NCCC4=CCCCC4)ncnc3c2c1	Hck Nef HTS 92 (no result: Runt-CBFb FRET)
CN1CCN(Cn2cc(/C=C/C(=O)c3ccccc3)c3ccccc32)CC1	RanGTP-Imp inh 67
Cc1ccc2nc3c(cc2c1)c(NC(=O)C(C)(C)C)nn3CC(C)C	RanGTP-Imp inh 44 (no result: Hck Nef HTS, Runt-CBFb FRET, Runt-SMMHC FRET)
Cc1nc2nc(-c3ccco3)[nH]n2c(=O)c1Cc1ccccc1	none
CCN(CC(=O)Nc1c(F)cccc1F)C(=O)c1ccc(C)c(S(=O)(=O)N2CCCCC2)c1	none (no result: Hck Nef HTS, Runt-CBFb FRET, Runt-SMMHC FRET, pCIP destab)
Cc1ncc(CO)c(/C=N/NC(=O)c2ccoc2C)c1O	none (no result: Hck Nef HTS, RanGTP-Imp inh, Runt-CBFb FRET, Runt-SMMHC FRET, pCIP destab)
CCc1ccc(/C=C2\SC(=S)N(CCCC(=O)Nc3cc(C)on3)C2=O)cc1	none (no result: Hck Nef HTS, RanGTP-Imp inh, Runt-CBFb FRET, Runt-SMMHC FRET, pCIP destab)
O=C(CSc1nc(-c2ccccc2)cc(=O)[nH]1)Nc1ccc(F)c(F)c1	none (no result: Hck Nef HTS, Runt-CBFb FRET, Runt-SMMHC FRET)
COC(=O)c1c(/N=C/N(C)C)sc2c1CCN(c1ncc(C(F)(F)F)cc1Cl)C2	Runt-SMMHC FRET 58
CC(=O)NCCn1c(SCC(=O)NC2CCCCC2)nc2ccccc2c1=O	RanGTP-Imp inh 18
C(=C/c1nccc2c1[nH]c1ccccc12)/c1ccc2c(c1)OCO2	RanGTP-Imp inh 120, Runt-SMMHC FRET 53
Cc1ccc2nc3c(cc2c1)c(NC(=O)c1ccco1)nn3CC(C)C	RanGTP-Imp inh 78, Runt-SMMHC FRET 81
Cc1ccc(S(=O)(=O)NCc2ccccc2)cc1C(=O)NCC(=O)Nc1c(C)cccc1C	none (no result: Hck Nef HTS, RanGTP-Imp inh, Runt-CBFb FRET, Runt-SMMHC FRET, pCIP destab)
Cc1cccn2c(=O)c3cc(C(N)=S)c(=N)n(CCCOC(C)C)c3nc12	RanGTP-Imp inh 173.9, Runt-CBFb FRET 56.8, Runt-SMMHC FRET 65.3
Cc1ccc(S(=O)(=O)N2CCOCC2)cc1C(=O)N1CCC(Cc2ccccc2)CC1	none (no result: Hck Nef HTS, Runt-CBFb FRET, Runt-SMMHC FRET)
O=C(N/N=C/C(Cl)=C\c1ccccc1)c1ccco1	DSG3 Ab inh 88
FC(F)(F)c1cnc(Oc2cccc3ccccc23)c(Cl)c1	none
OCCCNc1c2ccccc2nc2ccccc12	RanGTP-Imp inh 51 (no result: Hck Nef HTS, Runt-CBFb FRET, Runt-SMMHC FRET)
Cc1cc(NC(=O)CCCN2C(=O)c3cccc4cccc(c34)C2=O)no1	DSG3 Ab inh 92
C/C(=C\C(=O)OCC(=O)NCc1ccccc1)C(=O)OCC(=O)NCc1ccccc1	DSG3 Ab inh 76
CCNc1nc(C)c(CN(C(C)=O)c2ccccc2)nc1C#N	Runt-SMMHC FRET 91.2
CCOCCCNC(=S)NCCCNc1nc2c(C)cc(C)cc2cc1C#N	Runt-SMMHC FRET 91 (no result: RanGTP-Imp inh)
NNc1nc(-c2ccccc2)c2cc(Br)ccc2n1	none (no result: Hck Nef HTS, Runt-CBFb FRET, Runt-SMMHC FRET)
O=C(NNS(=O)(=O)c1ccc(Br)cc1)c1ccccc1-n1cccc1	none (no result: Hck Nef HTS, Runt-CBFb FRET, Runt-SMMHC FRET)
Clc1ccc2nc(CSc3nnc(-c4c[nH]c5ccccc45)o3)cn2c1	DSG3 Ab inh 42.5 (no result: Hck Nef HTS, RanGTP-Imp inh, Runt-CBFb FRET, Runt-SMMHC FRET, pCIP destab)
CN(C)c1ccc(/C=N/N2C(=O)c3ccccc3C2=O)cc1	none
Cn1ncc(Cl)c1C(=O)N/N=C/c1cc2c(cc1[N+](=O)[O-])OCO2	DSG3 Ab inh 71
CCOC(=O)/C(C#N)=C\c1cc(C)n(-c2ccccc2)c1C	RanGTP-Imp inh inconclusive
